Source: ChEMBL document CHEMBL2407081, “Discovery of potent, isoform-selective inhibitors of histone deacetylase containing chiral heterocyclic capping groups and a N-(2-aminophenyl)benzamide binding unit” (J Med Chem, 2013)
pIC50: −log10 of the molar value. Activity calls are given as the source filed them. The calls are words filed in the database; no cut-off is given here.

Legend:
[1] = target: Histone deacetylase 3/NCoR1 (Homo sapiens) (UniProt O15379+O75376); assay: Inhibition of recombinant HDAC3-NCoR1 (unknown origin) assessed as slow tight binding at 0.02 to 20 uM; format: protein-complex assay
MCF7 = assay: Cytotoxicity against human MCF7 cells assessed as growth inhibition by measuring cellular ATP level after 72 hrs by cell-titer glo assay; format: functional, cell-based; conditions: MCF7, 72 h
Cytochrome P450 3A4 = Cytochrome P450 3A4 (Homo sapiens, UniProt P08684); assay: Inhibition of CYP3A4 (unknown origin) using vivid red as substrate; format: ADME
[2] = Octanol-water partition coefficient, log p of the compound; format: physicochemical
Histone deacetylase 8 = target: T1, Histone deacetylase 8 (Homo sapiens, UniProt Q9BY41); assay: Inhibition of recombinant HDAC8 (unknown origin) expressed in Escherichia coli BL21 using MAL as substrate incubated for 15 mins prior to substrate addition measured after 60 mins by fluorescence plate reader analysis
T1 sequence (Q9BY41 whole entry): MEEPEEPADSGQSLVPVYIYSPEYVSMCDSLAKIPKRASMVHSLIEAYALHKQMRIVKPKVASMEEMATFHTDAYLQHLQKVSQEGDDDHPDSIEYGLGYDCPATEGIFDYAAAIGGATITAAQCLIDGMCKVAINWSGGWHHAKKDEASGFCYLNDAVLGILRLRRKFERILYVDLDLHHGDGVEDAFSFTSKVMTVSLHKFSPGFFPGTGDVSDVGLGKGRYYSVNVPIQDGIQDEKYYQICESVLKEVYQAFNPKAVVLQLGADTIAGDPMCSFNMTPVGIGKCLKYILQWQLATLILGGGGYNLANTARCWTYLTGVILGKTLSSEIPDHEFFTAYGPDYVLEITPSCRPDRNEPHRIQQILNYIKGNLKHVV

Cytochrome P450 2C9 = Cytochrome P450 2C9 (Homo sapiens, UniProt P11712); assay: Inhibition of CYP2C9 (unknown origin); format: ADME
Cytochrome P450 2D6 = Cytochrome P450 2D6 (Homo sapiens, UniProt P10635); assay: Inhibition of CYP2D6 (unknown origin); format: ADME
Jurkat = assay: Cell cycle arrest in human Jurkat cells assessed as accumulation at sub-G1 phase at 10 uM after 24 hrs by FITC/propidium iodide staining-based FACS flow cytometric analysis (reference value: 2%); format: functional
Method in brief: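 HeLa and Jurkat human cells were cultured for 24 h with compound at two concentrations. The control was an equal volume of the DMSO diluent. Cellular DNA and protein content were then measured by flow cytometry, and the percentage of cells in sub-G1, G0/G1, S and G2/M was read out.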

Sequence of Cytochrome P450 3A4 (P08684 whole entry): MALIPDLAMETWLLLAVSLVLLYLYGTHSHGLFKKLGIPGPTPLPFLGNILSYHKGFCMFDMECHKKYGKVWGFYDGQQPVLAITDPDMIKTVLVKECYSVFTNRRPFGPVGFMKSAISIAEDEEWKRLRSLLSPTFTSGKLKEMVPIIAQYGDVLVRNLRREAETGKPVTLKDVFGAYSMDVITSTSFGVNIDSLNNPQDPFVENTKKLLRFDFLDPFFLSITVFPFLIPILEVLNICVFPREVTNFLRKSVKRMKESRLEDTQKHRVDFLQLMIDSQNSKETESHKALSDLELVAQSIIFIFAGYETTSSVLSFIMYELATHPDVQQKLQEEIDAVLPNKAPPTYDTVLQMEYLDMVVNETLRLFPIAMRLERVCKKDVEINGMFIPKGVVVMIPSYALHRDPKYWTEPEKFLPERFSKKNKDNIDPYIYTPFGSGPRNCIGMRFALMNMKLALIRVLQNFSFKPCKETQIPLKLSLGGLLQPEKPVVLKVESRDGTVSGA
Sequence of Cytochrome P450 2D6 (P10635 whole entry): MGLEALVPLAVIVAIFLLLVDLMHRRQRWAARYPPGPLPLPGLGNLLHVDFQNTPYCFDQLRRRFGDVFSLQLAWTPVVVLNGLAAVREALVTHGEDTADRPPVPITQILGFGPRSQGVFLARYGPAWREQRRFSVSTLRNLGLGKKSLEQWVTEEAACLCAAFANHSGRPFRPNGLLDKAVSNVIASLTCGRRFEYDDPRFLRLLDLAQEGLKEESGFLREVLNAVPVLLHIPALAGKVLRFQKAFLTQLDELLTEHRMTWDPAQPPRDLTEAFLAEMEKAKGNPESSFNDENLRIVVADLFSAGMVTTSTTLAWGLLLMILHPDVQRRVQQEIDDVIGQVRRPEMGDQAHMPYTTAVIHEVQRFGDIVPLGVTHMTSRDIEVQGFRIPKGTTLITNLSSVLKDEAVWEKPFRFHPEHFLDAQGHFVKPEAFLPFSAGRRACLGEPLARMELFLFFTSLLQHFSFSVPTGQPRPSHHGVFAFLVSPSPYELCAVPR
Sequence of Cytochrome P450 2C9 (P11712 whole entry): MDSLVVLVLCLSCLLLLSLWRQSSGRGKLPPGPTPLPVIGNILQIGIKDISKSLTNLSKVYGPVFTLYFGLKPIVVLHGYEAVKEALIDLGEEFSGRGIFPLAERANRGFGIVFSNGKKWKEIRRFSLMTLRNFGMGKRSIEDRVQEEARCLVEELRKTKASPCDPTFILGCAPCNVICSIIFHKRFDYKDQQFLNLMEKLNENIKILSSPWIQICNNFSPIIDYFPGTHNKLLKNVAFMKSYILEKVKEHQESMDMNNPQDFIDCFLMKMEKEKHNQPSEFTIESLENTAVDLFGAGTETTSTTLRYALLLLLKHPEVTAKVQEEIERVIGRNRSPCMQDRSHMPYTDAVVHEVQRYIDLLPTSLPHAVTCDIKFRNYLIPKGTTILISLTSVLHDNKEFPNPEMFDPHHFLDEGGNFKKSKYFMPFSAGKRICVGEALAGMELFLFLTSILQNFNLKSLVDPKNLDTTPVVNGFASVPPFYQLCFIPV

- inhibition [1]: Active
- pIC50 (Cytochrome P450 3A4): 4.60
- logP [2]: 4.65
- pIC50 (Histone deacetylase 8): 5.39
- pIC50 (Cytochrome P450 2C9): 4.80
- pIC50 (Cytochrome P450 2D6): 7.10
Compound: Nc1ccccc1NC(=O)c1ccc(CNC2=N[C@@H](c3ccccc3)CS2)cc1
- pIC50 (MCF7): 5.27
- Activity (Jurkat): 19.5%
